# Test results reported in ChEMBL document CHEMBL3091335, “Design and synthesis of potent and selective P2X₃ receptor antagonists derived from PPADS as potential pain modulators” (Eur J Med Chem, 2013).
# Where a chain is given by its changes, count along the chain named. Active and inactive are the calls of the source. No cut-off for these calls is given here.
# Assays:
# [1] = target: T1, P2X purinoceptor 3 (Homo sapiens, UniProt P56373); test: Antagonist activity at recombinant human P2X3 receptor expressed in Xenopus oocytes assessed as inhibition of ATP-induced ion current preincubated for 20 mins followed by ATP addition by two-electrode voltage clamp assay; format: cell-based
# T1 sequence (P56373 whole entry): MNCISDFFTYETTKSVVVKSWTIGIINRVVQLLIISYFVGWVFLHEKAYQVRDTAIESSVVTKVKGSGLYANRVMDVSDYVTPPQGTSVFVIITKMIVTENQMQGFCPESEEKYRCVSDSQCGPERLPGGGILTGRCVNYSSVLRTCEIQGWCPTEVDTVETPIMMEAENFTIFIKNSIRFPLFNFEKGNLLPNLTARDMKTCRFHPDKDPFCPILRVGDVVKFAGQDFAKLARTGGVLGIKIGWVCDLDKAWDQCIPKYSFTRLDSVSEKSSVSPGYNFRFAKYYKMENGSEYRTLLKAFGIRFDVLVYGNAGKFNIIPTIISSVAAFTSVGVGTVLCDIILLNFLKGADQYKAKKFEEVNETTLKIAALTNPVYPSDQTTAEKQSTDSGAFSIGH
# Procedure, shortened: (§1)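 Defolliculated Xenopus oocytes were injected with mP2X1 or hP2X3 cRNA (40 nL), held 24 h at 18 °C in Barth's solution, then stored at 4 °C for up to 12 days. Two-electrode voltage clamp was run at Vh −70 mV in HEPES/BaCl2 buffer at pH 7.5. ATP was superfused for 60–120 s with 20 min washout. Currents were normalized to the ATP response, giving % inhibition or IC50 from inhibition curves; mean ± SEM, n≥3.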
# [2] = target: T2, P2X purinoceptor 1 (Mus musculus, UniProt P51576); test: Antagonist activity at recombinant mouse P2X1 receptor expressed in Xenopus oocytes assessed as inhibition of ATP-induced ion current preincubated for 20 mins followed by ATP addition by two-electrode voltage clamp assay; format: cell-based; procedure, shortened: as §1
# T2 sequence (P51576 whole entry): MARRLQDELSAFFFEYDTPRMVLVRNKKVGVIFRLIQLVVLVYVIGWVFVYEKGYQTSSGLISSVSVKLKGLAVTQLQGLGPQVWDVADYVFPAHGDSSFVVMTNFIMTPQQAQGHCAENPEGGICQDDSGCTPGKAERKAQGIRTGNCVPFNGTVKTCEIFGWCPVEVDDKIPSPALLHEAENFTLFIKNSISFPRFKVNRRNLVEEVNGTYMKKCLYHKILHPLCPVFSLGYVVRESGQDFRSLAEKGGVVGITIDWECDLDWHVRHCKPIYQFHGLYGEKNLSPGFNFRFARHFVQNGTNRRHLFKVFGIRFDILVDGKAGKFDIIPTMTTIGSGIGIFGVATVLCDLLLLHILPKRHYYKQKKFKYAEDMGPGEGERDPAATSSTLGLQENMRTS
# [3] = target: T3, P2X purinoceptor 7 (Homo sapiens) (UniProt Q99572); test: Antagonist activity at human P2X7 receptor expressed in HEK293 cells assessed as inhibition of BzATP-induced accumulation of ethidium+ at 10 uM after 120 mins by fluorescence assay relative to control; format: cell-based
# T3 sequence (whole entry): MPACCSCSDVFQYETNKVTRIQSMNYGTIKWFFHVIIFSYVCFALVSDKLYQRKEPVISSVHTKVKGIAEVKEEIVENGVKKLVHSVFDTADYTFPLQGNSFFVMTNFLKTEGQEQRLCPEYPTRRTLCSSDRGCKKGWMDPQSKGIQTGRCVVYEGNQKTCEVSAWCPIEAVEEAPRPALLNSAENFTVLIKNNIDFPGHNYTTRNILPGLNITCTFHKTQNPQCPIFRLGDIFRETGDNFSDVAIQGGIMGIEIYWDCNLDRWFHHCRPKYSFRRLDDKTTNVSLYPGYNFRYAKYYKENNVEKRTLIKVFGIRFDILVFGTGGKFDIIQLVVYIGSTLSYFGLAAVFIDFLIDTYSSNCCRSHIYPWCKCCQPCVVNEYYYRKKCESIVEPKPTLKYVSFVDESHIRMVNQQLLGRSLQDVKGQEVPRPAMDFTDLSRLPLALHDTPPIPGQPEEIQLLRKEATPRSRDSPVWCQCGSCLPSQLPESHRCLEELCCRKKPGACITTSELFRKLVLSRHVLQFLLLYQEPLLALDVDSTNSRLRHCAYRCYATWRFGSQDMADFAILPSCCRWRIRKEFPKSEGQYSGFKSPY
# Procedure, shortened: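 HEK293 cells expressing hP2X7 were grown in DMEM with 10% FBS at 37 °C under 5% CO2, harvested with trypsin/EDTA and resuspended at 2.5 × 10⁶ cells/mL in KCl/glucose/EDTA/HEPES buffer (pH 7.4) with ethidium bromide. Cells were plated at 2 × 10⁵ cells/well with BzATP and incubated at 37 °C for 120 min. Fluorescence was read at ex 530/em 590 nm; mean ± SEM, n≥3.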
# [4] = Antinociceptive activity in rat spinal dorsal horn assessed as inhibition of electrically-stimulated long term potentiation at 20 uM by Di-4-ANEPPS dye-based assay relative to control; format: functional; conditions: Dorsal horn of spinal cord
# Procedure, shortened: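 Ex vivo rat spinal cord slices (0.5 mm) loaded with voltage-sensitive dye Di-4-ANEPPS; optical signal in dorsal horn monitored before and after LTP induction by 2 Hz electrical stimulation (0.5 msec pulse) for 2 min. Expressed as % inhibition of LTP with compound treatment; means ± SD of 4 samples; pregabalin positive control.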
# [5] = target: T2, P2X purinoceptor 1; test: Antagonist activity at mouse P2X1 receptor
# [6] = target: T4, P2X purinoceptor 7 (Homo sapiens, UniProt Q99572); test: Antagonist activity at human P2X7 receptor expressed in HEK293 cells assessed as inhibition of BzATP-induced accumulation of ethidium+ after 120 mins by fluorescence assay; format: cell-based
# T4 sequence (Q99572 whole entry): T3 sequence (whole entry)
# [7] = target: T4, P2X purinoceptor 7; test: Antagonist activity at recombinant human P2X7 receptor assessed as inhibition of BzATP-mediated Yo-Pro uptake measured for 1 hr by FLIPR assay
# [8] = target: T5, P2X purinoceptor 1 (Rattus norvegicus, UniProt P47824); test: Antagonist activity at recombinant rat P2X1 receptor expressed in Xenopus oocytes assessed as ion flux stimulation; format: cell-based
# T5 sequence (P47824 whole entry): T2 sequence (P51576 whole entry) with G60D, M108V, A113T, H180R, L223Q, S231N, E260K, R314H, R381H, A384V
# [9] = target: T6, P2X purinoceptor 3 (Homo sapiens) (UniProt P56373); test: Antagonist activity at recombinant human P2X3 receptor expressed in Xenopus oocytes assessed as inhibition of ATP-induced ion current at 100 nM preincubated for 15 mins followed by ATP addition by two-electrode voltage clamp assay relative to control; format: cell-based
# T6 sequence (whole entry): T1 sequence (P56373 whole entry)
# [10] = target: T7, P2X purinoceptor 1 (Mus musculus) (UniProt P51576); test: Antagonist activity at recombinant mouse P2X1 receptor expressed in Xenopus oocytes assessed as inhibition of ATP-induced ion current at 10 uM preincubated for 20 mins followed by ATP addition by two-electrode voltage clamp assay relative to control; format: cell-based; procedure, shortened: as §1
# T7 sequence (whole entry): T2 sequence (P51576 whole entry)
# [11] = target: T8, P2X2/P2X3 receptor (Rattus norvegicus) (UniProt P49653+P49654); test: Antagonist activity at recombinant rat P2X2/3 receptor expressed in Xenopus oocytes assessed as inhibition of ATP-induced ion current at 100 nM preincubated for 15 mins followed by ATP addition by two-electrode voltage clamp assay relative to control; format: cell-based
# [12] = target: T6, P2X purinoceptor 3 (Homo sapiens); test: Antagonist activity at recombinant human P2X3 receptor expressed in Xenopus oocytes assessed as inhibition of ATP-induced ion current at 1 uM preincubated for 15 mins followed by ATP addition by two-electrode voltage clamp assay relative to control; format: cell-based
# [13] = target: T8, P2X2/P2X3 receptor (Rattus norvegicus); test: Antagonist activity at recombinant rat P2X2/3 receptor expressed in Xenopus oocytes assessed as inhibition of ATP-induced ion current at 1 uM preincubated for 15 mins followed by ATP addition by two-electrode voltage clamp assay relative to control; format: cell-based
Compound,IC50 [1],IC50 [2],inhibition [3],other results
Cc1nc(CCc2ccccc2)c(C(=O)O)c(C(=O)O)c1O,797 nM,645 nM,inactive,–
Cc1nc(CCc2ccc(C(=O)O)cc2)c(C(=O)O)c(C(=O)O)c1O,458 nM,267 nM,inactive,–
Cc1nc(/C=C/c2ccccc2)c(C(=O)O)c(C(=O)O)c1O,920 nM,768 nM,inactive,–
CC(C)C[C@H](CN)CC(=O)O [PREGABALIN],–,–,–,inhibition at 20 µM [4]: 31%
Cc1nc(/N=N/c2ccc(S(=O)(=O)O)cc2S(=O)(=O)O)c(COP(=O)(O)O)c(C=O)c1O,–,–,–,IC50 [5]: 99 nM
CN([C@@H](Cc1ccc(OS(=O)(=O)c2cccc3cnccc23)cc1)C(=O)N1CCN(c2ccccc2)CC1)S(=O)(=O)c1cccc2cnccc12,–,–,–,IC50 [6]: 158 nM; IC50 [7]: 210 nM
Cc1nc(/N=N/c2ccc(C(=O)O)cc2)c(COP(=O)(O)O)c(C=O)c1O,–,30 nM,–,IC50 [8]: 43 nM
Cc1nc(Cc2cccc(Oc3ccccc3)c2)c(/C=C/C(=O)O)c(C=O)c1O,60 nM,–,15.1%,inhibition [9]: 59.7%; inhibition [10]: 18.3%; inhibition [11]: 49.2%; inhibition at 20 µM [4]: 65%; inhibition [12]: 77.4%; inhibition [13]: 70.8%
COc1ccc(CCc2nc(C)c(O)c(C(=O)O)c2C(=O)O)cc1,460 nM,446 nM,inactive,–
